In publication PMC2939154 (Nature, 2010):
Substitutions are numbered along the chain they refer to. Entries after “also recorded” stand apart in the source; their conditions may differ. One block for each molecule: values may come before it. Ends that are not written are not given here.

How the values were obtained:
NRMT [1] = molecular target: T1, NRMT (Homo sapiens, UniProt Q9BV86); assay: isothermal titration calorimetry; type: binding; details: ITC, 25OC, methyltransferase buffer pH 8.0
T1 sequence (Q9BV86 1-223): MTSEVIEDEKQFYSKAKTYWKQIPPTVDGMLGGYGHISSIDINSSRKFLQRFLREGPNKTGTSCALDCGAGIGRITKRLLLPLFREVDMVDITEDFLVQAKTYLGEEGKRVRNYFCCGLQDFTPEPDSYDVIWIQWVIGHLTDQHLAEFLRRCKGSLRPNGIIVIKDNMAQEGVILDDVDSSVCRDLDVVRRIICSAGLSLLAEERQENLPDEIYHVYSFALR
How it was run: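 Isothermal titration calorimetry of NRMT binding to peptide ligands: the wild-type RCC1 N-terminal peptide and a mutant peptide with Gln in place of Lys4. This tests whether Lys4 is needed for substrate binding. The readout is binding affinity.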

[2] = system: N-terminally methylated proteins; details: mouse spleen and cardiac lysates, anti-me3-SPK immunoprecipitation
[3] = molecular target: N-terminal RCC1 methyltransferase (NRMT) (not stated (human or mouse cDNA cloned)) (UniProt Q9BV86); assay: ITC
SPK-RCC1 = type: biochemical, human; details: in vitro methylation of SPK-RCC1
NRMT [4] = molecular target: T1, NRMT; assay: in vitro methylation assay of protein substrates by NRMT, immunoblot; type: biochemical; details: 50mM Tris, 50mM K Acetate, pH 8.0, 100 µM SAM, 1 h at 30°C
[5] = system: RCC1 methylation in 293LT cells; assay: NRMT lentiviral knockdown and rescue in 293LT cells, immunoblot; type: cell-based; details: murine NRMT, not targeted by human shRNA

ΔH (exothermic binding) (NRMT [1]): -9.8 kcal/mol
Molecule: H-SPKRIAKRRSPP

Molecule: myosin light chain 3: mouse protein identified in anti-me3-SPK immunoprecipitates
N-terminal methylation identified by MS [2]: N-terminally methylated

Kd [3]: 70 µM
dH [3]: -9.8 kcal/mol
Molecule: wild-type 12-residue RCC1 N-terminal peptide

B1: kelch-like protein 31: mouse protein identified in anti-me3-SPK immunoprecipitates (protein, UniProt Q8BWA5 2-634, looked up)
Kelch-like protein 31: APKKKTIKKNKAEINEMTIIVEDSPLSKLNALNGLLEGSNSLSCVSSELTDTSYGPNLLEGLSKMRQESFLCDLVIGTKTKSFDVHKSVMASCSEYFYNILKNDPSTKRVDLNDIAPLGLATVIAYAYTGKLTLSLYTIGSIISAAVYLQIHTLVKMCSDFLIREISVENCMYVVNIAETYSLKNAKATAQKFIRDNFIEFAESEQFMKLTFEQINELLVDDDLQLPSELVAFQIAMKWLEFDQKRVKHAADLLSNIRFGTISAQDLVNYVQTVPRMMQDADCHKLLVDAMNYHLLPYHQNTLQSRRTRIRGGCRVLITVGGRPGLTEKSLSRDILYRDPENGWSKLTEMPAKSFNQCVAVMDGFLYVAGGEDQNDARNQAKHAVSNFCRYDPRFNTWIHLGSMNQKRTHFSLSVFNGLLYAVGGRNSEGSLASLECYVPSTNQWQPKAPLEVARCCHASAVADGRVIVTGGYIGSAYSRSVCAYDPALDAWQELPQLSTPRGWHCAVALGDRLYVMGGSQLGPRGERVDVLTVESFSPAARQWSFVAPLPVGVSTAGVSALHGRAYLLGGWNEGDKKYKKCIQCFNPELNEWTEDDELPEATVGVSCCTLAMPNSVSRESRASSVSSVPVSI
N-terminal methylation identified by MS [2]: N-terminally methylated

B2: myosin light chain 2: mouse protein identified in anti-me3-SPK immunoprecipitates (protein, UniProt P51667 2-166, looked up)
Myosin regulatory light chain …: APKKAKKRIEGGSSNVFSMFEQTQIQEFKEAFTIMDQNRDGFIDKNDLRDTFAALGRVNVKNEEIDEMIKEAPGPINFTVFLTMFGEKLKGADPEETILNAFKVFDPEGKGSLKADYVREMLTTQAERFSKEEIDQMFAAFPPDVTGNLDYKNLVHIITHGEEKD
N-terminal methylation identified by MS [2]: N-terminally methylated

B3: NRMT(Lys169): NRMT mutant at Asn169 (protein)
chain: TSEVIEDEKQFYSKAKTYWKQIPPTVDGMLGGYGHISSIDINSSRKFLQRFLREGPNKTGTSCALDCGAGIGRITKRLLLPLFREVDMVDITEDFLVQAKTYLGEEGKRVRNYFCCGLQDFTPEPDSYDVIWIQWVIGHLTDQHLAEFLRRCKGSLRPNGIIVIKDKMAQEGVILDDVDSSVCRDLDVVRRIICSAGLSLLAEERQENLPDEIYHVYSFALR
methylation activity of NRMT mutant (SPK-RCC1): no activity

B4: RCC1: regulator of chromosome condensation 1, Ran guanine nucleotide-exchange factor (protein, UniProt P18754 2-421, looked up)
Regulator of chromosome …: SPKRIAKRRSPPADAIPKSKKVKVSHRSHSTEPGLVLTLGQGDVGQLGLGENVMERKKPALVSIPEDVVQAEAGGMHTVCLSKSGQVYSFGCNDEGALGRDTSVEGSEMVPGKVELQEKVVQVSAGDSHTAALTDDGRVFLWGSFRDNNGVIGLLEPMKKSMVPVQVQLDVPVVKVASGNDHLVMLTADGDLYTLGCGEQGQLGRVPELFANRGGRQGLERLLVPKCVMLKSRGSRGHVRFQDAFCGAYFTFAISHEGHVYGFGLSNYHQLGTPGTESCFIPQNLTSFKNSTKSWVGFSGGQHHTVCMDSEGKAYSLGRAEYGRLGLGEGAEEKSIPTLISRLPAVSSVACGASVGYAVTKDGRVFAWGMGTNYQLGTGQDEDAWSPVEMMGKQLENRVVLSVSSGGQHTVLLVKDKEQS
N-terminal methylation identified by MS [2]: N-terminally methylated

in vitro methylation (enzyme FLAG-NRMT or His6-NRMT; substrate protein) (NRMT [4]): dimethylates
B5: PPK-RCC1-His6: RCC1 possessing a Pro2 residue, His6 tagged (protein, UniProt P18754 2-421, looked up, variant S2P)
Regulator of chromosome …: B4 Regulator of chromosome … with S1P
modifications: His6 tag

B6: murine NRMT-FLAG: murine NRMT-FLAG, not targeted by the human shRNA (protein, UniProt Q8R2U4 1-223, looked up)
N-terminal Xaa-Pro-Lys …: MTSEVIEDEKQFYSKAKTYWKQIPPTVDGMLGGYGHISNIDLNSSRKFLQRFLREGPNKTGTSCALDCGAGIGRITKRLLLPLFRVVDMVDVTEDFLAKAKTYLGEEGKRVRNYFCCGLQDFSPEPGSYDVIWIQWVIGHLTDQHLAEFLRRCKRGLRPNGIIVIKDNMAQEGVILDDVDSSVCRDLEVVRRIIRTAGLSLLAEERQENLPDEIYHVYSFALR
modifications: FLAG tag
RCC1 methylation levels, rescue in NRMT knockdown cells [5]: rescues RCC1 methylation levels; also recorded: RCC1 methylation was rescued

in vitro methylation (enzyme FLAG-NRMT or His6-NRMT; substrate protein) (NRMT [4]): methylates RCC1-His6
B7: FLAG-NRMT: N-terminally FLAG-tagged NRMT (protein, UniProt Q9BV86 1-223, looked up)
N-terminal Xaa-Pro-Lys …: T1 sequence (Q9BV86 1-223)
modifications: N-terminal FLAG tag

in vitro methylation (enzyme FLAG-NRMT or His6-NRMT; substrate protein) (NRMT [4]): di-and trimethylates
B8: RCC1-His6: recombinant RCC1 with C-terminal His6 tag (protein)
chain: MSPKRIAKRRSPPADAIPKSKKVKVSHRSHSTEPGLVLTLGQGDVGQLGLGENVMERKKPALVSIPEDVVQAEAGGMHTVCLSKSGQVYSFGCNDEGALGRDTSVEGSEMVPGKVELQEKVVQVSAGDSHTAALTDDGRVFLWGSFRDNNGVIGLLEPMKKSMVPVQVQLDVPVVKVASGNDHLVMLTADGDLYTLGCGEQGQLGRVPELFANRGGRQGLERLLVPKCVMLKSRGSRGHVRFQDAFCGAYFTFAISHEGHVYGFGLSNYHQLGTPGTESCFIPQNLTSFKNSTKSWVGFSGGQHHTVCMDSEGKAYSLGRAEYGRLGLGEGAEEKSIPTLISRLPAVSSVACGASVGYAVTKDGRVFAWGMGTNYQLGTGQDEDAWSPVEMMGKQLENRVVLSVSSGGQHTVLLVKDKEQS
modifications: left off: His6, C-terminal, state not stated

B9: RB: tumor suppressor protein RB; endogenous, or N-terminus fused to GFP (Fig. 3g) (protein, UniProt P06400 2-928, looked up)
Retinoblastoma-associated …: PPKTPRKTAATAAAAAAEPPAPPPPPPPEEDPEQDSGPEDLPLVRLEFEETEEPDFTALCQKLKIPDHVRERAWLTWEKVSSVDGVLGGYIQKKKELWGICIFIAAVDLDEMSFTFTELQKNIEISVHKFFNLLKEIDTSTKVDNAMSRLLKKYDVLFALFSKLERTCELIYLTQPSSSISTEINSALVLKVSWITFLLAKGEVLQMEDDLVISFQLMLCVLDYFIKLSPPMLLKEPYKTAVIPINGSPRTPRRGQNRSARIAKQLENDTRIIEVLCKEHECNIDEVKNVYFKNFIPFMNSLGLVTSNGLPEVENLSKRYEEIYLKNKDLDARLFLDHDKTLQTDSIDSFETQRTPRKSNLDEEVNVIPPHTPVRTVMNTIQQLMMILNSASDQPSENLISYFNNCTVNPKESILKRVKDIGYIFKEKFAKAVGQGCVEIGSQRYKLGVRLYYRVMESMLKSEEERLSIQNFSKLLNDNIFHMSLLACALEVVMATYSRSTSQNLDSGTDLSFPWILNVLNLKAFDFYKVIESFIKAEGNLTREMIKHLERCEHRIMESLAWLSDSPLFDLIKQSKDREGPTDHLESACPLNLPLQNNHTAADMYLSPVRSPKKKGSTTRVNSTANAETQATSAFQTQKPLKSTSLSLFYKKVYRLAYLRLNTLCERLLSEHPELEHIIWTLFQHTLQNEYELMRDRHLDQIMMCSMYGICKVKNIDLKFKIIVTAYKDLPHAVQETFKRVLIKEEEYDSIIVFYNSVFMQRLKTNILQYASTRPPTLSPIPHIPRSPYKFPSSPLRIPGGNIYISPLKSPYKISEGLPTPTKMTPRSRILVSIGESFGTSEKFQKINQMVCNSDRVLKRSAEGSNPPKPLKKLRFDIEGSDEADGSKHLPGESKFQQKLAEMTSTRTRMQKQKMNDSMDTSNKEEK
in vitro methylation (enzyme FLAG-NRMT or His6-NRMT; substrate protein) (NRMT [4]): can methylate in vitro; also recorded: able to methylate
